Assay outcomes deposited in PubChem BioAssay by Sanford-Burnham Center for Chemical Genomics.
This is a sample that favours compounds with a hit; in the whole collection about 1.4% have one here.
HKDC1 inh = inhibitors of human hexokinase HKDC1; Q2TB90; recombinant HKDC1, G6PDH/diaphorase resazurin coupled fluorescence; inhibition, % at 20 µM; hit rate 0.16% among 340,000;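 active = inhibition above about 35% when tested at 20 µM, limit read from the data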;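 also: plate controls were DMSO wells with enzyme for no effect and DMSO wells lacking enzyme for full effect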
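Test system: HK5 enzyme. Quantity: 5 µg/mL HK5 final. Reagent: glucose and ATP substrates. Schedule: 90 min reaction incubation at room temperature, dark. Technique: resazurin-to-resorufin fluorescence via G6PDH and diaphorase coupling, 525/613 nm. Control set: DMSO wells with and without enzyme mix.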
iPSC survival up = enhancers of human iPSC single-cell survival | hiPSC single-cell survival, ATPlite luminescence; 100% = ROCK inhibitor wells, 0% = DMSO | survival enhancement, % at 20 µM | hit rate 0.044% among 360,000; in the data active = survival enhancement above about 18%;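 also: cells exposed to compounds for 16 hours before the ATP read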
PfGluPho inh = PfG6PD (Plasmodium falciparum) enzyme inhibition. PfGluPho enzyme, NADPH resazurin-diaphorase fluorescence. inhibition, % at 20 µM. hit rate 0.78% among 350,000;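 active = inhibition reaching at least a set limit at 20 µM in the primary screen, cut at about 59% in these data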;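 also: 0% = DMSO wells with substrate and 100% = DMSO wells lacking glucose-6-phosphate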
A3A deaminase = human APOBEC3A DNA deaminase inhibition; P31941; recombinant A3A, FAM/TAMRA ssDNA deamination fluorescence; inhibition, % at 20 µM; hit rate 0.41% among 330,000;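 active = at least 40% inhibition at 20 µM here, with at most 30% in a related deaminase screen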;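 also: plate controls were A3A with DMSO for no effect and wells lacking A3A enzyme for full effect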
APOBEC3G inh = APOBEC3G (human) deaminase inhibition; Q9HC16; recombinant A3G, ssDNA deamination FAM/TAMRA fluorescence; inhibition, % at 20 µM; hit rate 0.28% among 330,000; AID 493012;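 active = inhibition of at least 40% at 20 µM, with no more than 30% in the related APOBEC3A deaminase screen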;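 also: plate controls were DMSO wells with A3G for no effect and wells lacking A3G enzyme for full effect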
Target sequence (Q9HC16 whole entry, looked up): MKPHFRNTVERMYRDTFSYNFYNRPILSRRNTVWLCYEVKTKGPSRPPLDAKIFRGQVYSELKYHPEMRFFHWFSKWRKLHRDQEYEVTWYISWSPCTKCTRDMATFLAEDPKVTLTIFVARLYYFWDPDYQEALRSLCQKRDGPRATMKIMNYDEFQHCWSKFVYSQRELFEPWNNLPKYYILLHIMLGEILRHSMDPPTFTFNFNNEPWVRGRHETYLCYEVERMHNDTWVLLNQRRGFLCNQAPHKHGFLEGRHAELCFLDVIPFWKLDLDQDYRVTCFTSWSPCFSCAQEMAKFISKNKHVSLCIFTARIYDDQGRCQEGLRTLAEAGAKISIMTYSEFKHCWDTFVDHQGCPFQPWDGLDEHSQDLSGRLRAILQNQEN
A3G conf = confirmation of human APOBEC3G DNA deaminase inhibitors | shares compounds with APOBEC3G inh | recombinant A3G ssDNA deaminase, UDG/FAM-TAMRA fluorescence | hit rate 72% among 890 | inhibition, % at 20 µM;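 active = inhibition reaching a set limit in any replicate at 20 µM, the limit being 80% of the first screen's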
UDG A3G counter = counter-screen for APOBEC3G inhibitors: E. coli UDG; 710 tested, under 10 active; inhibition, % at 20 µM; shares compounds with APOBEC3G inh; UDG counterscreen, FAM/TAMRA oligo fluorescence; AID 504715;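 active = compounds giving 40% or more inhibition at 20 µM in any one of the three replicates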;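 also: plate controls were DMSO wells with UDG and oligo for no effect and DMSO wells lacking both for full effect; inhibitors lower the FAM signal released by uracil excision and alkaline cleavage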
Starred values were filed as active, the others as inactive; · = not tested or not shown; + = active, no number.

SMILES	HKDC1 inh	iPSC survival up	PfGluPho inh	A3A deaminase	APOBEC3G inh	A3G conf	UDG A3G counter
O=C(CNC(=O)c1ccco1)N/N=C/c1ccc(C(=O)O)cc1	-1	4	7	2	5	·	·
CCNc1nc(NC(C)C)nc(NS(=O)(=O)c2ccc(N)cc2)n1	-7	2	-10	1	-1	·	·
C=CCCC(=O)Nc1ccc(Br)cn1	14	0	-5	0	55*	13	·
C[C@H](O)[C@H](O)[C@H]1CNc2nc(N)[nH]c(=O)c2N1	5	5	-6	2	41*	34*	·
Cc1ccc(SCC(=O)NCc2ccccc2)cc1	-6	0	-8	-8	7	·	·
CCOc1ccccc1Nc1cc(C)nc2ccc(C)cc12	-4	0	-3	8	-4	·	·
CC(=O)C1=C(S(=O)(=O)c2ccc(C)cc2)CS(=O)(=O)C1	-6	0	41	2	61*	78*	-4
CCn1ncc(/C=N\NC(=O)c2ccc3c(c2)c(C)c(C)n3Cc2ccccc2)c1C	-1	-5	-16	-3	70*	0	-4
Cc1ccc(C(=O)NNC(=O)CSc2nnc3c(n2)[nH]c2ccc(F)cc23)cc1	7	1	2	18	56*	64*	0
O=C1c2ccccc2C(=O)N1CCSc1n[nH]c(=S)s1	-3	0	11	1	54*	+	-4
CC(=O)Nc1cc(NC(C)=O)cc(C(=O)NCC2(N3CCOCC3)CCCCC2)c1	1	1	-1	8	6	·	·
CC(C)CCn1c(=O)c2ccccc2n2c(=S)[nH]nc12	2	0	12	-5	46*	86*	-4
CC1CCCC(C)N1S(=O)(=O)c1ccc(Cl)cc1 (stereo not drawn)	4	0	-18	-1	0	·	·
O=C(NC(=S)NNC(=O)c1ccccc1[N+](=O)[O-])c1ccccc1	-9	0	53	-4	46*	31*	3
CC1CC1C(=O)N1CCN(S(=O)(=O)c2cccc(F)c2)CC1 (stereo not drawn)	1	0	-4	-1	-8	·	·
COc1ccc(C(=O)NC2CCN(CC(=O)NC3CCCCC3)CC2)cc1	-5	0	11	-3	-7	·	·
COc1cccc2c(C)nc(Nc3nc(CSc4nnc(C)s4)cc(=O)[nH]3)nc12	0	-3	-4	25	41*	5	·
Cc1cc(-n2c(C)cc(C(=O)COc3ccccc3[N+](=O)[O-])c2C)no1	1	-2	10	-3	-12	·	·
CC(C(=O)c1ccccc1)n1cnc2ccccc2c1=O (stereo not drawn)	-1	0	0	1	3	·	·
Cc1cc(Cl)ccc1N=C1N=C(N)c2ccccc21	0	0	8	-1	-3	·	·
Cc1nc2cc(C(=O)O)ccc2n1-c1ccccc1	-5	-1	-8	0	-7	·	·
Cn1c(C(=O)N[C@@H](Cc2ccccc2)C(=O)O)cc2cc(F)ccc21	3	0	-21	-1	43*	-2	2
O=[N+]([O-])c1ccc(N2CCN(c3ccccc3Cl)CC2)cn1	3	0	-11	1	-4	·	·
COc1ccc(OC)c(C2CC(=O)N3CN(c4ccccc4F)CSC3=C2C#N)c1 (stereo not drawn)	11	-2	53	-1	67*	21	-3
COc1ccc(CNCCC2(O)CC(C)N(C)CC2C)cc1OC (stereo not drawn)	-5	2	-4	3	0	·	·
Cc1c(C(=O)N2CCCCC2)c(S(=O)(=O)N2CCC(C)CC2)c(C)n1C	-2	0	0	-2	-3	·	·
CC(/C=N/n1c(-c2cccnc2)n[nH]c1=S)=C\c1ccco1	8	0	23	15	71*	70*	-2
COC(=O)c1sc(NC(=O)c2oc3ccccc3c2C)nc1C	-7	-2	-3	-1	-5	·	·
NC(=S)NN=Cc1nccc2c(C(F)(F)C(F)(F)C(F)(F)F)cccc12	·	-4	-17	·	·	·	·
Cc1ccc(NNC(=O)c2ccno2)c(C)c1	2	1	-2	-5	46*	-1	-5
